Source: ChEMBL document CHEMBL3992547, “Antimicrobial activity of rhodanine-3-acetic acid derivatives” (Bioorg Med Chem, 2017)
≈ marks a conversion by molar mass, not a printed value. Calls of active or inactive are those of the source. The rule behind the calls is not given here.

Tests used:
Aspergillus fumigatus [1] = experiment: Antifungal activity against Aspergillus fumigatus 231 after 48 hrs by microdilution broth assay; format: functional; conditions: Aspergillus fumigatus, 231, 48 h
Summary of the method: (§1)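 Broth microdilution per CLSI M27-A3 and M38-A2 in RPMI 1640 with glutamine, buffered to pH 7.0 with MOPS. Compounds are diluted in DMSO. Final inoculum is 5 × 10³ CFU/mL for yeasts and 0.5–5 × 10⁴ CFU/mL for moulds. Plates are incubated in the dark at 35 °C in humid air and read visually and/or at 540 nm after 24 and 48 h. MIC is ≥80% growth reduction (IC₈₀) for yeasts and ≥50% (IC₅₀) for filamentous fungi.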

[2] = test system: Trichophyton mentagrophytes; experiment: Antifungal activity against Trichophyton mentagrophytes 445 after 72 hrs by microdilution broth assay; format: functional; conditions: Trichophyton mentagrophytes, 445, 72 h
Summary of the method: (§2)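 Broth microdilution per CLSI M38-A2 in RPMI 1640 with glutamine, buffered to pH 7.0 with MOPS, with DMSO as diluent. Final inoculum is 0.5–5 × 10⁴ CFU/mL. Plates are incubated in the dark at 35 °C in humid air and read visually and/or at 540 nm after 72 and 120 h. MIC is at least 50% growth reduction versus control.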

[3] = test system: Mycobacterium tuberculosis; experiment: Antimycobacterial activity against Mycobacterium tuberculosis H37Rv 331/88 measured after 21 days by micromethod; format: functional; conditions: H37Rv 331/88, 504 h
Klebsiella pneumoniae [4] = experiment: Antibacterial activity against ESBL positive Klebsiella pneumoniae J 14368/08 up to 500 uM incubated for 24 to 48 hrs under dark condition by microdilution broth assay; format: functional
Summary of the method: (§3)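 Broth microdilution per M07-A07, modified, in Mueller-Hinton broth adjusted to pH 7.4 (±0.2). Inoculum is prepared in sterile water to McFarland 0.5 (1.5 × 10⁸ CFU/mL). Plates are incubated in the dark at 35 °C in humid air. MIC is read after 24 and 48 h as at least 95% growth reduction versus control (IC₉₅).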

Lichtheimia corymbifera = experiment: Antifungal activity against Absidia corymbifera 272 after 24 to 48 hrs hrs by microdilution broth assay; format: functional; summary of the method: as §1
Mycobacterium kansasii [5] = experiment: Antimycobacterial activity against Mycobacterium kansasii isolate 235/80 after 14 days by micromethod; format: functional; conditions: isolate 235/80, 336 h
Mycobacterium kansasii [6] = experiment: Antimycobacterial activity against Mycobacterium kansasii isolate 6509/96 after 21 days by micromethod; format: functional; conditions: isolate 6509/96, 504 h
Mycobacterium kansasii [7] = experiment: Antimycobacterial activity against Mycobacterium kansasii isolate 235/80 after 7 days by micromethod; format: functional; conditions: isolate 235/80, 168 h
Candida albicans [8] = experiment: Antifungal activity against Candida albicans ATCC 44859 after 24 hrs by microdilution broth assay; format: functional; conditions: ATCC 44859, 24 h; summary of the method: as §1
Nakaseomyces glabratus [9] = experiment: Antifungal activity against Candida glabrata 20/I after 24 hrs by microdilution broth assay; format: functional; summary of the method: as §1
Candida tropicalis [10] = experiment: Antifungal activity against Candida tropicalis 156 after 48 hrs by microdilution broth assay; format: functional; conditions: Candida tropicalis, 156, 48 h; summary of the method: as §1
Klebsiella pneumoniae [11] = experiment: Antibacterial activity against Klebsiella pneumoniae D 11750/08 up to 500 uM incubated for 24 to 48 hrs under dark condition by microdilution broth assay; format: functional; summary of the method: as §3
Pseudomonas aeruginosa = experiment: Antibacterial activity against Pseudomonas aeruginosa CCM 1961 up to 500 uM incubated for 24 to 48 hrs under dark condition by microdilution broth assay; format: functional; summary of the method: as §3
Mycobacterium kansasii [12] = experiment: Antimycobacterial activity against Mycobacterium kansasii isolate 6509/96 after 7 days by micromethod; format: functional; conditions: isolate 6509/96, 168 h
Mycobacterium avium [13] = experiment: Antimycobacterial activity against Mycobacterium avium 330/88 measured after 21 days by micromethod; format: functional; conditions: 330/88, 504 h
Candida tropicalis [14] = experiment: Antifungal activity against Candida tropicalis 156 after 24 hrs by microdilution broth assay; format: functional; conditions: Candida tropicalis, 156, 24 h; summary of the method: as §1
Trichosporon asahii [15] = experiment: Antifungal activity against Trichosporon asahii 1188 after 24 hrs by microdilution broth assay; format: functional; conditions: Trichosporon asahii, 1188, 24 h; summary of the method: as §1
Nakaseomyces glabratus [16] = experiment: Antifungal activity against Candida glabrata 20/I after 48 hrs by microdilution broth assay; format: functional; summary of the method: as §1
Pichia kudriavzevii = experiment: Antifungal activity against Candida krusei E28 after 24 to 48 hrs hrs by microdilution broth assay; format: functional; summary of the method: as §1
Trichosporon asahii [17] = experiment: Antifungal activity against Trichosporon asahii 1188 after 48 hrs by microdilution broth assay; format: functional; conditions: Trichosporon asahii, 1188, 48 h; summary of the method: as §1
Candida albicans [18] = experiment: Antifungal activity against Candida albicans ATCC 44859 after 48 hrs by microdilution broth assay; format: functional; conditions: ATCC 44859, 48 h; summary of the method: as §1
Aspergillus fumigatus [19] = experiment: Antifungal activity against Aspergillus fumigatus 231 after 24 hrs by microdilution broth assay; format: functional; conditions: Aspergillus fumigatus, 231, 24 h; summary of the method: as §1
[20] = test system: Mycobacterium tuberculosis; experiment: Antimycobacterial activity against Mycobacterium tuberculosis H37Rv 331/88 measured after 14 days by micromethod; format: functional; conditions: H37Rv 331/88, 336 h
[21] = Solubility of the compound in Sula's semisynthetic medium up to 1 mM; format: physicochemical
[22] = test system: Trichophyton mentagrophytes; experiment: Antifungal activity against Trichophyton mentagrophytes 445 after 120 hrs by microdilution broth assay; format: functional; conditions: Trichophyton mentagrophytes, 445, 120 h; summary of the method: as §2
Mycobacterium avium [23] = experiment: Antimycobacterial activity against Mycobacterium avium 330/88 measured after 14 days by micromethod; format: functional; conditions: 330/88, 336 h
Mycobacterium kansasii [24] = experiment: Antimycobacterial activity against Mycobacterium kansasii isolate 6509/96 after 14 days by micromethod; format: functional; conditions: isolate 6509/96, 336 h
Mycobacterium kansasii [25] = experiment: Antimycobacterial activity against Mycobacterium kansasii isolate 235/80 after 21 days by micromethod; format: functional; conditions: isolate 235/80, 504 h
Staphylococcus aureus [26] = experiment: Antibacterial activity against Staphylococcus aureus CCM 4516/08 incubated for 24 hrs under dark condition by microdilution broth assay; format: functional; conditions: CCM 4516/08, 24 h; summary of the method: as §3
Escherichia coli [27] = experiment: Antibacterial activity against Escherichia coli CCM 4517 incubated for 48 hrs under dark condition by microdilution broth assay; format: functional; conditions: CCM 4517, 48 h; summary of the method: as §3
Staphylococcus aureus [28] = experiment: Antibacterial activity against methicillin-resistant Staphylococcus aureus H 5996/08 incubated for 48 hrs under dark condition by microdilution broth assay; format: functional; conditions: H 5996/08, 48 h
Summary of the method: (§4)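 Microdilution broth method modified per M07-A07, in Mueller-Hinton broth adjusted to pH 7.4 (±0.2). Inoculum made in sterile water to 0.5 McFarland (1.5 × 10⁸ CFU/mL). Plates incubated in the dark at 35 °C in a humid atmosphere, with reads at 24 and 48 h. MIC taken as at least 95% growth reduction (IC₉₅) versus control.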

Staphylococcus aureus [29] = experiment: Antibacterial activity against methicillin-resistant Staphylococcus aureus H 5996/08 incubated for 24 hrs under dark condition by microdilution broth assay; format: functional; conditions: H 5996/08, 24 h; summary of the method: as §4
[30] = test system: Staphylococcus epidermidis; experiment: Antibacterial activity against Staphylococcus epidermidis H 6966/08 incubated for 24 hrs under dark condition by microdilution broth assay; format: functional; conditions: H 6966/08, 24 h; summary of the method: as §3
[31] = test system: Staphylococcus epidermidis; experiment: Antibacterial activity against Staphylococcus epidermidis H 6966/08 incubated for 48 hrs under dark condition by microdilution broth assay; format: functional; conditions: H 6966/08, 48 h; summary of the method: as §3
Enterococcus [32] = experiment: Antibacterial activity against Enterococcus sp. J 14365/08 incubated for 48 hrs under dark condition by microdilution broth assay; conditions: J 14365/08, 48 h
Escherichia coli [33] = experiment: Antibacterial activity against Escherichia coli CCM 4517 incubated for 24 hrs under dark condition by microdilution broth assay; format: functional; conditions: CCM 4517, 24 h; summary of the method: as §3
Staphylococcus aureus [34] = experiment: Antibacterial activity against Staphylococcus aureus CCM 4516/08 incubated for 48 hrs under dark condition by microdilution broth assay; format: functional; conditions: CCM 4516/08, 48 h; summary of the method: as §3
Enterococcus [35] = experiment: Antibacterial activity against Enterococcus sp. J 14365/08 incubated for 24 hrs under dark condition by microdilution broth assay; conditions: J 14365/08, 24 h

SMILES | MIC50 (Aspergillus fumigatus [1]) [µM] | MIC50 [2] [µM] | MIC [3] [µM] | Activity (Klebsiella pneumoniae [4]) | Activity (Lichtheimia corymbifera) | MIC (Mycobacterium kansasii [5]) [µM] | MIC (Mycobacterium kansasii [6]) [µM] | MIC (Mycobacterium kansasii [7]) [µM] | MIC80 (Candida albicans [8]) [µM] | MIC80 (Nakaseomyces glabratus [9]) [µM] | MIC80 (Candida tropicalis [10]) [µM] | Activity (Klebsiella pneumoniae [11]) | Activity (Pseudomonas aeruginosa) | MIC (Mycobacterium kansasii [12]) [µM] | MIC (Mycobacterium avium [13]) [µM] | MIC80 (Candida tropicalis [14]) [µM] | MIC80 (Trichosporon asahii [15]) [µM] | MIC80 (Nakaseomyces glabratus [16]) [µM] | Activity (Pichia kudriavzevii) | MIC80 (Trichosporon asahii [17]) [µM] | also measured
O=C(CN1C(=O)CSC1=S)Oc1ccc(Cl)cc1 | > 500 | 500 (≈ 151 µg/mL) | 500 (≈ 151 µg/mL) | inactive | inactive | 500 (≈ 151 µg/mL) | 500 (≈ 151 µg/mL) | 250 (≈ 75.4 µg/mL) | > 500 | > 500 | > 500 | inactive | inactive | 250 (≈ 75.4 µg/mL) | 1000 (≈ 302 µg/mL) | > 500 | > 500 | > 500 | inactive | > 500 | MIC80 (Candida albicans [18]): > 500 µM; MIC50 (Aspergillus fumigatus [19]): > 500 µM; MIC [20]: 250 µM (≈ 75.4 µg/mL); solubility [21]: Soluble; MIC50 [22]: 500 µM (≈ 151 µg/mL); MIC (Mycobacterium avium [23]): 1000 µM (≈ 302 µg/mL); MIC (Mycobacterium kansasii [24]): 500 µM (≈ 151 µg/mL); MIC (Mycobacterium kansasii [25]): 1000 µM (≈ 302 µg/mL)
OC(Cn1cncn1)(Cn1cncn1)c1ccc(F)cc1F [FLUCONAZOLE] | > 500 | 7.81 (≈ 2.39 µg/mL) | – | – | – | – | – | – | 0.24 (≈ 0.0735 µg/mL) | 62.5 (≈ 19.1 µg/mL) | > 500 | – | – | – | – | > 500 | 250 (≈ 76.6 µg/mL) | 500 (≈ 153 µg/mL) | – | 500 (≈ 153 µg/mL) | MIC80 (Candida albicans [18]): 0.24 µM (≈ 0.0735 µg/mL); MIC50 (Aspergillus fumigatus [19]): > 500 µM; MIC50 [22]: 125 µM (≈ 38.3 µg/mL)
O=C(O)CN1C(=O)/C(=C/c2ccccn2)SC1=S | ≥ 0.98 | ≥ 0.98 | 500 (≈ 140 µg/mL) | inactive | inactive | 1000 (≈ 280 µg/mL) | 1000 (≈ 280 µg/mL) | 500 (≈ 140 µg/mL) | ≥ 0.98 | ≥ 0.98 | ≥ 0.98 | inactive | inactive | 500 (≈ 140 µg/mL) | 1000 (≈ 280 µg/mL) | ≥ 0.98 | ≥ 0.98 | ≥ 0.98 | inactive | ≥ 0.98 | MIC80 (Candida albicans [18]): ≥ 0.98 µM; MIC50 (Aspergillus fumigatus [19]): ≥ 0.98 µM; MIC [20]: 250 µM (≈ 70.1 µg/mL); solubility [21]: Soluble; MIC50 [22]: ≥ 0.98 µM; MIC (Mycobacterium avium [23]): 1000 µM (≈ 280 µg/mL); MIC (Mycobacterium kansasii [24]): 500 µM (≈ 140 µg/mL); MIC (Mycobacterium kansasii [25]): 1000 µM (≈ 280 µg/mL)
O=C(CN1C(=O)/C(=C/c2ccccn2)SC1=S)Nc1ccc(Cl)cc1 | – | – | > 250 | inactive | inactive | > 250 | > 250 | > 250 | – | – | – | inactive | inactive | > 250 | > 250 | – | – | – | inactive | – | MIC95 (Staphylococcus aureus [26]): > 125 µM; MIC95 (Escherichia coli [27]): > 125 µM; MIC95 (Staphylococcus aureus [28]): > 125 µM; MIC95 (Staphylococcus aureus [29]): > 125 µM; MIC95 [30]: > 125 µM; MIC95 [31]: > 125 µM; MIC95 (Enterococcus [32]): > 125 µM; MIC95 (Escherichia coli [33]): > 125 µM; MIC95 (Staphylococcus aureus [34]): > 125 µM; MIC [20]: > 250 µM; MIC95 (Enterococcus [35]): 125 µM (≈ 48.7 µg/mL); solubility [21]: Soluble; MIC (Mycobacterium avium [23]): > 250 µM; MIC (Mycobacterium kansasii [24]): > 250 µM; MIC (Mycobacterium kansasii [25]): > 250 µM
